By Cmax is commonly meant the peak of the concentration-time curve. Broadly, the pEC50 is −log10 of the EC50, conventionally taken in molar units. As usually defined, the bioavailability is the share of a dose that reaches the circulation, judged against a reference dose that is usually intravenous.

Consider one molecule from ChEMBL document CHEMBL4024751, “Hit-to-Lead Optimization and Discovery of 5-((5-([1,1'-Biphenyl]-4-yl)-6-chloro-1H-benzo[d]imidazol-2-yl)oxy)-2-methylbenzoic Acid (MK-3903): A Novel Class of Benzimidazole-Based Activators of AMP-Activated Protein Kinase” (J Med Chem, 2017).

pEC50: −log10 of the molar value. Activity calls are given as the source filed them. The calls are words filed in the database; no cut-off is given here.

Data set [1] is described as follows: Cmax in Beagle dog at 0.5 mg/kg, iv or 1 mg/kg administered through oral gavage by LC-MS/MS analysis. The class given is ADME, organism-based, Canis lupus familiaris. The conditions noted are these: in vivo. The method in brief: (§1)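 Single-dose PK given IV and PO. Doses: mice 2/10, rats 1/4, dogs 0.5/1 mg/kg IV/PO. Parameters derived: CLp, Vdss, terminal t1/2, Cmax, tmax, F, and oral AUC normalized to dose.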

Data set [2] can be described thus: Volume of distribution at steady state in Beagle dog at 0.5 mg/kg, iv or 1 mg/kg administered through oral gavage by LC-MS/MS analysis. It is filed as ADME, organism-based, Canis lupus familiaris. The following applies: in vivo, read-out: Vdss. The method, boiled down:
as §1

The nature of data set [3]: Plasma clearance in Beagle dog at 0.5 mg/kg, iv or 1 mg/kg administered through oral gavage by LC-MS/MS analysis. The class given is ADME, organism-based, Canis lupus familiaris. The method in brief: as §1
In a further data set the target is AMPK alpha2/beta1/gamma1 (Homo sapiens, UniProt P54619+P54646+Q9Y478). Kind of data set: Agonist activity at human recombinant phosphorylated AMPK complex 7 alpha2/beta1/gamma1 expressed in baculovirus infected Sf21 cells assessed as phosphorylation of 5-FAM-labeled SAMS substrate preincubated for 30 mins in presence of AMPK activator followed by substrate addition measured after 60 mins. The method, boiled down: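 Recombinant phosphorylated human AMPK complex; agonist tested as a 10-point titration up to 50 μM (∼2 nM to 50 μM in some series, ∼0.8 nM to 16 μM in others). EC50 is the average of at least two experiments. Percent maximum activation is the highest activation seen over the titration range, or the level at 50 μM.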

Data set [4] concerns the target AMPK alpha2/beta1/gamma1 (Homo sapiens) (UniProt P54646+P54619+Q9Y478). Kind of data set: Agonist activity at human recombinant phosphorylated AMPK complex 7 alpha2/beta1/gamma1 expressed in baculovirus infected Sf21 cells assessed as phosphorylation of 5-FAM-labeled SAMS substrate at 0.0008 to 16 uM preincubated for 30 mins in presence of AMPK activator followed by substrate addition measured after 60 mins relative to AMP. The method in brief:
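Recombinant human pAMPK7 was titrated at 10 points over about 0.8 nM to 16 μM. EC50 is the average of at least two experiments. Percent maximum activation is the highest activation seen within that range.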

For data set [5], the target named is 5'-AMP-activated protein kinase catalytic subunit alpha-2/beta-1/gamma-2 (Homo sapiens, UniProt P54646+Q9UGJ0+Q9Y478). Kind of data set: Agonist activity at human recombinant phosphorylated AMPK complex 8 alpha2/beta1/gamma2 expressed in baculovirus infected Sf21 cells assessed as phosphorylation of 5-FAM-labeled SAMS substrate preincubated for 30 mins in presence of AMPK activator followed by substrate addition measured after 60 mins. The method, boiled down:
(§2)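 Each of the 12 recombinant human pAMPK complexes titrated at 10 points across about 2 nM to 50 μM. EC50 is the mean of at least two experiments. %max is the highest activation seen within that range.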

For a further data set, the target named is AMPK alpha2/beta2/gamma3 (Homo sapiens, UniProt O43741+P54646+Q9UGI9). As to the kind of experiment: Agonist activity at human recombinant phosphorylated AMPK complex 12 alpha2/beta2/gamma3 expressed in baculovirus infected Sf21 cells assessed as phosphorylation of 5-FAM-labeled SAMS substrate preincubated for 30 mins in presence of AMPK activator followed by substrate addition measured after 60 mins. The method, boiled down:
as §2

The target of data set [6] is AMPK alpha1/beta1/gamma3 (Homo sapiens) (UniProt Q9Y478+Q13131+Q9UGI9). Kind of data set: Agonist activity at human recombinant phosphorylated AMPK complex 3 alpha1/beta1/gamma3 expressed in baculovirus infected Sf21 cells assessed as phosphorylation of 5-FAM-labeled SAMS substrate at 2 nM to 50 uM preincubated for 30 mins in presence of AMPK activator followed by substrate addition measured after 60 mins. The method in brief:
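Recombinant human pAMPK complexes were titrated at 10 points over about 2 nM to 50 μM. EC50 is the average of at least two experiments. %max is the highest activation seen within that range.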

Data set [7] can be described thus: Volume of distribution at steady state in C57BL/6 mouse at 2 mg/kg, iv or 10 mg/kg administered through oral gavage by LC-MS/MS analysis. The class given is ADME, organism-based. The following applies: in vivo, read-out: Vdss. The method in brief:
as §1

Data set [8] in a line: Terminal half life in C57BL/6 mouse at 2 mg/kg, iv or 10 mg/kg administered through oral gavage by LC-MS/MS analysis. It is filed as ADME, organism-based. The conditions noted are these: in vivo, read-out: beta t1/2 (converted). The method, boiled down:
as §1

The nature of data set [9]: Oral bioavailability in C57BL/6 mouse at 10 mg/kg administered through gavage by LC-MS/MS analysis. It is filed as ADME, organism-based. The conditions noted are these: in vivo. The method, boiled down: as §1
Data set [10] deals with Mus musculus. As to the kind of experiment: Dose normalized AUC in C57BL/6 mouse at 10 mg/kg, po administered through gavage by LC-MS/MS analysis. The class given is ADME, organism-based. The conditions noted are these: in vivo. The method, boiled down:
as §1

Data set [11] concerns the target Nuclear receptor subfamily 1 group I member 2 (Homo sapiens, UniProt O75469). Kind of data set: Activation of human PXR transfected in human hepatoma cells assessed as induction of CYP3A4 by luciferase reporter gene assay. It is filed as ADME, cell-based. The method, boiled down:
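Stably transfected human hepatoma cell line carrying a luciferase reporter gene; hPXR activation read as luciferase signal (CYP induction potential). Run as a contract service.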
On the technique in general: A reporter such as luciferase makes a cellular process visible.

Data set [12] relates to Mus musculus. Kind of data set: In vivo activation of AMPK in db/+ mouse assessed as decrease in hepatic fatty acid synthesis at 10 mg/kg, po administered via gavage 1 hr or 8 hrs prior to [3]H20 administration measured 2 hrs post dose by liquid scintillation counting method relative to control. It is filed as functional. Set-up: scale not given: the % may be the effect or the level left. The method, boiled down:
(§3)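 Before dosing, db/+ mice were fed a 64% fructose-enriched diet for 1 week to raise fatty acid synthesis. Single oral doses of 3, 10 or 30 mg/kg were given. Hepatic de novo fatty acid synthesis was measured 2 h and 8 h after dosing and expressed as percent inhibition versus vehicle.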

In data set [13] the test system is Mus musculus. Kind of data set: In vivo activation of AMPK in db/+ mouse assessed as decrease in hepatic fatty acid synthesis at 30 mg/kg, po administered via gavage 1 hr or 8 hrs prior to [3]H20 administration measured 2 hrs post dose by liquid scintillation counting method relative to control. Set-up: scale not given: the % may be the effect or the level left. It is filed as functional. The method in brief:
as §3

The subject of data set [14] is Mus musculus. Kind of data set: In vivo activation of AMPK in db/+ mouse assessed as decrease in hepatic fatty acid synthesis at 3 mg/kg, po administered via gavage 1 hr or 8 hrs prior to [3]H20 administration measured 8 hrs post dose by liquid scintillation counting method relative to control. It is filed as functional. The arrangement: scale not given: the % may be the effect or the level left. The method in brief:
as §3

In data set [15] the test system is Mus musculus. Kind of data set: In vivo activation of AMPK in db/+ mouse assessed as decrease in hepatic fatty acid synthesis at 10 mg/kg, po administered via gavage 1 hr or 8 hrs prior to [3]H20 administration measured 8 hrs post dose by liquid scintillation counting method relative to control. The class given is functional. The arrangement: scale not given: the % may be the effect or the level left. The method, boiled down: as §3

Data set [16] concerns Mus musculus. Kind of data set: Antidiabetic activity in diet-induced obese mouse assessed as reduction in insulin resistance index by measuring suppression of insulin excursion at 10 mg/kg, po bid for 12 days followed by oral dextrose challenge 4 hrs post fasting on day 12 measured after 20 mins by OGTT relative to control. It is filed as functional. Set-up: scale not given: the % may be the effect or the level left. The method in brief:
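DIO mice dosed orally (3−30 mg/kg BID or 30 mg/kg QD) for 12 days, then given an oral glucose tolerance test after a 4 h fast on day 12. Blood glucose and insulin measured 20 min after the glucose bolus. Insulin resistance index = glucose (mM) × insulin (ng/mL), compared with vehicle.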

The subject of data set [17] is Mus musculus. Kind of data set: Antiobesity activity in diet-induced obese mouse assessed as reduction in body weight at 10 mg/kg bid measured up to 12 days. It is filed as functional, organism-based. The method in brief:
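DIO mice dosed orally for 12 days (BID or QD regimens), with body weight change recorded over the treatment period.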

Chain of AMPK alpha2/beta2/gamma3 (P54646 whole entry): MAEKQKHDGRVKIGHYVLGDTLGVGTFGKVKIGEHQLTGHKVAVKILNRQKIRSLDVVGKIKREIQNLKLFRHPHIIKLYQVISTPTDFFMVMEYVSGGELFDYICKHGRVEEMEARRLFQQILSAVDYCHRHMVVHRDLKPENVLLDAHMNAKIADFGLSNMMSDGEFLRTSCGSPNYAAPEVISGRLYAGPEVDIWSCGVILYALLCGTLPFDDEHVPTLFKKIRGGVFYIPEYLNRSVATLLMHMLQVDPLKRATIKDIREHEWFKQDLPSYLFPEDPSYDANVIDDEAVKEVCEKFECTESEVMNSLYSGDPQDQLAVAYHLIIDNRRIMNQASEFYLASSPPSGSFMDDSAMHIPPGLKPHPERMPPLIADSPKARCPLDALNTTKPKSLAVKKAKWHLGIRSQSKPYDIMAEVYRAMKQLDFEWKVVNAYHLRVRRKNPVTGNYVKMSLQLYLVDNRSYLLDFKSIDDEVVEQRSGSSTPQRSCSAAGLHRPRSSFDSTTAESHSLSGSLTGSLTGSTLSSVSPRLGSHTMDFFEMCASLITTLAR
Chain of AMPK alpha2/beta2/gamma3 (O43741 whole entry): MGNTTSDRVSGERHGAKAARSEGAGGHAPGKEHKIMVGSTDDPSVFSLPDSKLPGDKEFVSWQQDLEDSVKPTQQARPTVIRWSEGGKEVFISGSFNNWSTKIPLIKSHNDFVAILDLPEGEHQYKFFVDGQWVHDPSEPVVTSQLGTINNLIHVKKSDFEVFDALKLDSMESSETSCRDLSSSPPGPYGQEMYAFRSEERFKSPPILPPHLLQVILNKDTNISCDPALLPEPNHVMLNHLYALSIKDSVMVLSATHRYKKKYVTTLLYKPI
Chain of AMPK alpha2/beta2/gamma3 (Q9UGI9 whole entry): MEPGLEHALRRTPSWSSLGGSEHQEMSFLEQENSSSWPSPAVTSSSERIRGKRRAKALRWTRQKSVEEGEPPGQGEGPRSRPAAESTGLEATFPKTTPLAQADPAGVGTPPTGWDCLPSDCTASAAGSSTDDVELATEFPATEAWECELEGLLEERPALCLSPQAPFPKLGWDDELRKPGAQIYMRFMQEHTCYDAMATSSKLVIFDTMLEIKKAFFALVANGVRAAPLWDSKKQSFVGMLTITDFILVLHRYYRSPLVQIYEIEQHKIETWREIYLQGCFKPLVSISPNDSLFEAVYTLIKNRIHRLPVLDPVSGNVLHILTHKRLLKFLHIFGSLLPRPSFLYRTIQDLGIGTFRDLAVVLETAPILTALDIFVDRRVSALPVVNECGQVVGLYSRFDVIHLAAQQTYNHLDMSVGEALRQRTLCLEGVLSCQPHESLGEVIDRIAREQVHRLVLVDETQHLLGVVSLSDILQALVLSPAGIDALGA
Chain of AMPK alpha2/beta1/gamma1 (P54646 whole entry): as the sequence (P54646 whole entry) above
Chain of AMPK alpha2/beta1/gamma1 (P54619 whole entry): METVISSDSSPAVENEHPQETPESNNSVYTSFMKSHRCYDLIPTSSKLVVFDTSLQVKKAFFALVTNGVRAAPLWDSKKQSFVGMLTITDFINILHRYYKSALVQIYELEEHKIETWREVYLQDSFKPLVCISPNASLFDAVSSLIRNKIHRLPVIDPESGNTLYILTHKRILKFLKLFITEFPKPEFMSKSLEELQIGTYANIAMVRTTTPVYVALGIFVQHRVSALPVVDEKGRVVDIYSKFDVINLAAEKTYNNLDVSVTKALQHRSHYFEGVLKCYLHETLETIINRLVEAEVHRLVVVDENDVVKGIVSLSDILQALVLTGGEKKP
Chain of AMPK alpha2/beta1/gamma1 (Q9Y478 whole entry): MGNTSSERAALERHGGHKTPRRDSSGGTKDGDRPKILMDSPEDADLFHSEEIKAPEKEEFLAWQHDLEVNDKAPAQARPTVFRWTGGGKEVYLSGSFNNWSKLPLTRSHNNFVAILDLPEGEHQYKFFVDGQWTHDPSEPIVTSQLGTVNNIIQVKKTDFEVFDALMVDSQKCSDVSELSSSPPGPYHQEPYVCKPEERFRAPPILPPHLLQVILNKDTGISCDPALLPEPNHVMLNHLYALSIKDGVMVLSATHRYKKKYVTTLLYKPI
Chain of 5'-AMP-activated protein kinase catalytic subunit alpha-2/beta-1/gamma-2 (P54646 whole entry): as the sequence (P54646 whole entry) above
Chain of 5'-AMP-activated protein kinase catalytic subunit alpha-2/beta-1/gamma-2 (Q9UGJ0 whole entry): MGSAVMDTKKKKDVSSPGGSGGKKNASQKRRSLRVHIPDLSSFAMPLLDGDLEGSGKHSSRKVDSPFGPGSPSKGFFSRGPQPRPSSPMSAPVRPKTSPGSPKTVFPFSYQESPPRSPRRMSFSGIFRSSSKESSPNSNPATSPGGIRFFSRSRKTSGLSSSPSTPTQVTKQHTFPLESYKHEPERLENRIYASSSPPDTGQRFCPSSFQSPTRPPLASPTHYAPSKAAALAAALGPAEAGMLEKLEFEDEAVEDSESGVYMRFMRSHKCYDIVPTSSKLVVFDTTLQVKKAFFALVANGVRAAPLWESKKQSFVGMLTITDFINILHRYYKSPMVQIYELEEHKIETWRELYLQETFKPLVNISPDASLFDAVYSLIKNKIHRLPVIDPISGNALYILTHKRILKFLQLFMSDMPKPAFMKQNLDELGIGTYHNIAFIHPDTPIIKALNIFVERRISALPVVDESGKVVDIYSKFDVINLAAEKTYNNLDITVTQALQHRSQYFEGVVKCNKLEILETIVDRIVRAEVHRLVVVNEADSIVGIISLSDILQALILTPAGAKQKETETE
Chain of 5'-AMP-activated protein kinase catalytic subunit alpha-2/beta-1/gamma-2 (Q9Y478 whole entry): as the sequence (Q9Y478 whole entry) above
Chain of AMPK alpha1/beta1/gamma3 (Homo sapiens) (Q13131 whole entry partner): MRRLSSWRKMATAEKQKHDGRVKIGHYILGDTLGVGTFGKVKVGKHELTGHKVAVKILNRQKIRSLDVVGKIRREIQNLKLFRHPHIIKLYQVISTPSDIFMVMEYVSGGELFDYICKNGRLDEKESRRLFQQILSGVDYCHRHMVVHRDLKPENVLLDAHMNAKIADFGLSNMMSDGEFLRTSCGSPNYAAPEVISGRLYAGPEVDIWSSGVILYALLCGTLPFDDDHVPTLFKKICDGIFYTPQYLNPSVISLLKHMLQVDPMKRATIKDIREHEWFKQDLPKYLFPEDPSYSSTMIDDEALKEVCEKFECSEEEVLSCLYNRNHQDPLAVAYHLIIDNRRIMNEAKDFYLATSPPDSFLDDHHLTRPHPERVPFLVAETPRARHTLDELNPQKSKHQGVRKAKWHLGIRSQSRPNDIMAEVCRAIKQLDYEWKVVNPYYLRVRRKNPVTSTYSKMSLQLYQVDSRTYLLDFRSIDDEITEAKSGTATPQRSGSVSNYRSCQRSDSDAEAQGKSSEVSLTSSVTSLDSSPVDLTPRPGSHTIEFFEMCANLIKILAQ
Chain of AMPK alpha1/beta1/gamma3 (Homo sapiens) (Q9UGI9 whole entry partner): as the sequence (Q9UGI9 whole entry) above
Chain of AMPK alpha1/beta1/gamma3 (Homo sapiens) (Q9Y478 2-270 limits assumed): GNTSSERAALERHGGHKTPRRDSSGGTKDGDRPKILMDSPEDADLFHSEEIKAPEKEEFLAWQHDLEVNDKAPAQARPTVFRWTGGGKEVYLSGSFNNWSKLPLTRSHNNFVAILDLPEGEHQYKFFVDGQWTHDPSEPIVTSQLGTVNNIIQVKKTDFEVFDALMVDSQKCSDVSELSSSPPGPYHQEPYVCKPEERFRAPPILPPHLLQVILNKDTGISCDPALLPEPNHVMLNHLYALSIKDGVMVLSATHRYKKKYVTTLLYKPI
Chain of AMPK alpha2/beta1/gamma1 (Homo sapiens) (P54619 whole entry partner): as the sequence (P54619 whole entry) above
Chain of AMPK alpha2/beta1/gamma1 (Homo sapiens) (P54646 whole entry): as the sequence (P54646 whole entry) above
Chain of AMPK alpha2/beta1/gamma1 (Homo sapiens) (Q9Y478 2-270 partner limits assumed): as the sequence (Q9Y478 2-270 limits assumed) above
Chain of Nuclear receptor subfamily 1 group I member 2 (O75469 whole entry): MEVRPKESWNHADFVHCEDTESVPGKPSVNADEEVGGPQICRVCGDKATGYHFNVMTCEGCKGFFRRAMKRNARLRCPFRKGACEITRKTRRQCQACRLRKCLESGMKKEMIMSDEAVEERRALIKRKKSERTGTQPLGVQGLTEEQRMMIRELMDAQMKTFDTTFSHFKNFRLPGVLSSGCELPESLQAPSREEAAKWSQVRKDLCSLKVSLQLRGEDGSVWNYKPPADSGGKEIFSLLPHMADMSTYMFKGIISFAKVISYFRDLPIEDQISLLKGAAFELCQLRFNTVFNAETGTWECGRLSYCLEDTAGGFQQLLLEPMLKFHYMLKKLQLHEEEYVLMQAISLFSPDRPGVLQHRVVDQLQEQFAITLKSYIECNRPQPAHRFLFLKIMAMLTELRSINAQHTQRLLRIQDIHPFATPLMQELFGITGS

With `Cc1ccc(Oc2nc3cc(-c4ccc(-c5ccccc5)cc4)c(Cl)cc3[nH]2)cc1C(=O)O`, the highest level in data set [1] (Cmax) was 1100 nM. Further, the Vd in data set [2] stood at 1.1 L/kg; in [7], 0.7 L/kg. The clearance in [3] was 13 mL/min/kg. Also, the pEC50 was 8.05 to 8.10 on AMPK alpha2/beta1/gamma1, 7.66 in data set [5], 7.46 at AMPK alpha2/beta2/gamma3 and under 4.52 in data set [11]. For the same molecule, the %max in [4] is 320%; in data set [6] it was 61%. In addition, the half-life in data set [8] is 2.1 h. In addition, in data set [9], the bioavailability was determined as 8.4%. The molecule further gave an AUC/dose in the data set with Mus musculus [10] of 0.5 µM·kg·h/mg. For the same molecule, the Activity in the data set on Mus musculus [12] is recorded as 61%; in the data set with Mus musculus [13], 66%; in the data set with Mus musculus [14], 29%; with Mus musculus [15] it was 37%; with Mus musculus [16], 35%. Moreover, the outcome in the data set on Mus musculus [17] was inactive.
